UCH37 inh – inhibitors of human deubiquitinating enzyme UCH37; purified proteasome/UCH37, Ub-AMC cleavage fluorescence; AID 588478; inhibition, % (test concentration not listed); Q9Y5K5; actives 0.33% (n = 330,000);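 active = mean inhibition over replicate wells above about 20%, limit read from the data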;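 note: 0% = compound-free wells with enzyme and 100% = wells lacking proteasome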
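Material: human UCH37 enzyme supplied as purified proteasome complex. Measure: % inhibition of Ub-AMC cleavage fluorescence. Medium: pH 7.4 Tris-HCl (50 mM) with ovalbumin, ATP-MgCl2, DTT. Times: 30 min preincubation with enzyme, 25 min cleavage at room temperature. Detection: AMC fluorescence intensity at 355/460 nm.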
FGF22 binding – shifts melting point of recombinant human FGF22; actives 1.5% (n = 340,000); recombinant FGF22 thermal shift, SYPRO orange fluorescence; percent of sucrose octasulfate shift, DMSO zero; activity (Tm shift, normalised), % at 9.99 µM; Q9HCT0;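 active = mean Tm shift, scaled 0 neutral to 100 positive control, at about 1.3% or above, every replicate too, limit read from the data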
CASP6 VEID inh – caspase-6 (human) enzyme inhibition. P55212. purified caspase-6, Z-VEID-R110 cleavage fluorescence. inhibition, % at 12.5 µM. actives 0.53% (n = 350,000). AID 686996;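 active = mean inhibition across replicates at least about 35%, with every replicate also reaching that limit, limit read from the data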;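 note: 0% = median of neutral control wells and 100% = no fluorescence left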
SIRT5 block – sirtuin-5 (human) deacylase inhibition | Purified SirT5, succinyl-peptide AMC, trypsin-coupled fluorescence | inhibition, % at 15 µM | actives 1.1% (n = 330,000) | AID 652115; in the data active = inhibition above about 15%
NSD2 inh – inhibitors of human histone methyltransferase NSD2. actives 0.54% (n = 310,000). O96028. NSD2 peptide methylation, AlphaScreen, 120 min. inhibition, % at 12.5 µM. AID 743445; in the data active = inhibition above about 50%
Target sequence (O96028 whole entry, looked up): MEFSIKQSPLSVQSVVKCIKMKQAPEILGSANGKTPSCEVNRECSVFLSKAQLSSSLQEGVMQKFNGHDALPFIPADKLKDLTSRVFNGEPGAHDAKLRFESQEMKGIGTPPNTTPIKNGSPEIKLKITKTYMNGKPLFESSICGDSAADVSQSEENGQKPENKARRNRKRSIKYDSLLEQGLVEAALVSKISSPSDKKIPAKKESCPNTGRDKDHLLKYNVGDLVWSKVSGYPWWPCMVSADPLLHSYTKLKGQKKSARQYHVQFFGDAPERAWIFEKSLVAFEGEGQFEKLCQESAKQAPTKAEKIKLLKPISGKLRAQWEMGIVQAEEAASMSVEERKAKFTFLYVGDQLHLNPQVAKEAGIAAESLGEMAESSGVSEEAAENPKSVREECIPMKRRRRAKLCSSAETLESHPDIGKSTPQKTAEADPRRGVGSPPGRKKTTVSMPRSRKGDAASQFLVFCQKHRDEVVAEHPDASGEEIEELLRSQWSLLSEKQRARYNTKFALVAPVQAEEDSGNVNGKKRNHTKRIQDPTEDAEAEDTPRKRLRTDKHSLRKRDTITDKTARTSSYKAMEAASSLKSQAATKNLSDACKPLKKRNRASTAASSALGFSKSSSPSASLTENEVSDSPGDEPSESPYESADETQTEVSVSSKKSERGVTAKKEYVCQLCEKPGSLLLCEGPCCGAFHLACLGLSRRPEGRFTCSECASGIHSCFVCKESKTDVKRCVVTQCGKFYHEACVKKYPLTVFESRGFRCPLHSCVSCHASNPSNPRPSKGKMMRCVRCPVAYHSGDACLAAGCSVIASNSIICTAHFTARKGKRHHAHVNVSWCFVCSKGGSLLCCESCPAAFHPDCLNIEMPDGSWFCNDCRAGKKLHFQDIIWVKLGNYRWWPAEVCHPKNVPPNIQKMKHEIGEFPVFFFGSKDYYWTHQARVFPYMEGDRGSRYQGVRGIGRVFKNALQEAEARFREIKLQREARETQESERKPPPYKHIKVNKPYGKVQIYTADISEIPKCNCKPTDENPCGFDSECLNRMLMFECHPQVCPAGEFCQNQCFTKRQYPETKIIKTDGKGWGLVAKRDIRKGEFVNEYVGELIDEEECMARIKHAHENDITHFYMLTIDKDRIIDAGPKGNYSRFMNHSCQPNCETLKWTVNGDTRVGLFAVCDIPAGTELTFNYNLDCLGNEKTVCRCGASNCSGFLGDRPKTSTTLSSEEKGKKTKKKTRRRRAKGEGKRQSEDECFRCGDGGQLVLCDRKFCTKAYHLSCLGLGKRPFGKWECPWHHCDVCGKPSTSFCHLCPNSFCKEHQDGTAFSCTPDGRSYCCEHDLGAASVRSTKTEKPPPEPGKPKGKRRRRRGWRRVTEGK
An asterisk follows results filed as active; i = inactive; . = no result given; ! = not active in a repeat. Rows were chosen to be rich in hits. Some 2.6% of all compounds tested hit in one or more screens of this group.

SMILES	UCH37 inh	FGF22 binding	CASP6 VEID inh	SIRT5 block	NSD2 inh
CCCNC(=O)N(C)C[C@@H]1Oc2ncc(-c3ccc(F)cc3)cc2C(=O)N([C@H](C)CO)C[C@@H]1C	.	0	3	11	.
Cc1cccc(OCC(=O)Nc2ccncc2)c1C	2	0	14	15*	1
CC(=O)c1ccc(NC(=S)Nc2ccc3cn[nH]c3c2)cc1	0	1.8*	7	9	1
O=C(/C=C/c1ccc(Cl)cc1)Nc1nccs1	-3	0	64*	-2	16
CN1C(=O)c2cc(NC(=O)Cc3ccccc3)ccc2OC[C@@H]2O[C@H](CC(=O)O)CC[C@@H]21	.	0	3	-5	.
C[C@@H]1CN([C@@H](C)CO)C(=O)c2cc(N(C)C)ccc2O[C@@H](C)CCCCO[C@@H]1CN(C)C(=O)Nc1cccc2ccccc12	.	-3	0	2	.
CCC(=O)N1CCC1(C)C(=O)Nc1ccc2c(c1)CCN2C(C)=O (stereo not drawn)	.	0	49*	.	2
O=C(CSc1nc2ccccc2c(=O)n1-c1ccc(SC(F)F)cc1)Nc1ccc(N2CCOCC2)cc1	-1	43*	-1	-3	-2
Nc1cc(=O)[nH]c(SCC(=O)Nc2cc(Cl)cc(Cl)c2)n1	7	.	.	.	1
CC(=O)N(C)C[C@H]1Oc2ncc(C#Cc3ccccc3)cc2C(=O)N([C@H](C)CO)C[C@@H]1C	.	0	-1	2	.
O=C(O)CCc1ccc(-c2cccs2)n1CC(=O)Nc1ccccc1C(F)(F)F	-8	43*	1	0	12
CCCCOc1ccc(CSCCN=C(N)N)cc1	1	43*	-12	-2	5
CCOc1ccc(N=Nc2c(=O)[nH]n3c(C)cc(C)nc23)cc1	25*	0	0	6	4
C[C@@H]1CN([C@@H](C)CO)C(=O)CCCn2nncc2CO[C@H]1CN(C)C(=O)C1CCCCC1	.	0	2	29*!	.
ON=Cc1ccccc1OCc1ccccc1Cl	4	.	.	.	.
CNC[C@@H]1Oc2ccc(NC(=O)NC3CCCCC3)cc2C(=O)N([C@@H](C)CO)C[C@@H]1C	.	0	3	-1	.
C/C(=N\N1CCN(C)CC1)c1ccc(OC(F)F)cc1	.	43*	0	-6	0
CO[C@H]1CN(C)C(=O)c2cccc(C#N)c2OCC[C@@H]2CC[C@H](OC)[C@@H](CN(C)C(=O)[C@H]1C)O2	.	0	3	5	.
Cc1cc(C)cc(NC(=S)Nc2cccc3cnccc23)c1	4	0	20	-1	16
C[C@H]1CN([C@@H](C)CO)C(=O)c2cc(C#CCN(C)C)cnc2O[C@@H]1CN(C)C(=O)c1cccnc1	.	0	-2	-2	.
Cc1cc(-c2csc(NC(=O)c3ccc(=O)[nH]c3)n2)c(C)n1Cc1ccco1	1	41	18	1	10
C[C@H](CO)N1C[C@H](C)[C@H](CN(C)C(=O)Nc2ccccc2)Oc2c(NS(=O)(=O)c3cn(C)cn3)cccc2C1=O	.	0	-2	1	.
C[C@@H]1CN([C@H](C)CO)C(=O)c2cc(NS(=O)(=O)c3ccc(Cl)cc3)ccc2O[C@@H]1CN(C)Cc1ccc(-c2ccccc2)cc1	.	1	-4	30*	.
COc1ccc(CN(C)C[C@@H]2Oc3ccc(NS(=O)(=O)c4c(C)noc4C)cc3CC(=O)N([C@@H](C)CO)C[C@@H]2C)cc1	.	1	-1	24*	.
COc1c(C=NNC(N)=S)c(C)nn1-c1ccccc1	0	.	.	.	.
SMILES	UCH37 inh	FGF22 binding	CASP6 VEID inh	SIRT5 block	NSD2 inh
O=C(COc1ccccc1-c1ccccc1)NN=Cc1ccncc1	6	.	.	.	.
O=C1C2C(C(=O)N1/N=C/c1cc([N+](=O)[O-])ccc1O)C1C=CC2C12CC2 (stereo not drawn)	.	0	5	2	2
COCc1cc(C=NNC(=O)COc2ccc(Cl)cc2)ccc1OC	0	.	.	.	.
Cn1c(=O)c2cc(NC(=S)NC3CCCCC3)ccc2n1Cc1ccc(F)cc1	.	0	-2	-3	2
Cc1c(Cc2ccccc2)c(=O)oc2cc(O)ccc12	i	0	5	-34	-6
O=C(NN=Cc1ccc[nH]1)c1cccc(Br)c1	-2	.	.	.	.
COc1cc(OC)cc(C(=O)NCC(=O)OCC(=O)/C=C2/N(C)c3ccccc3C2(C)C)c1	-10	43	11	27*	.
OC1(c2cccs2)CN(c2ccccc2)C2=[N+]1CCCC2 (stereo not drawn)	2	43*	1	-2	-4
Fc1cccc(F)c1-c1nc(-c2ccncc2)no1	2	0	.	20*	-3
CN(C)Cc1cn(CC[C@@H]2CC[C@@H](N)[C@H](CO)O2)nn1	.	0	0	0	.
COc1cc(/C=C2/SC(=S)NC2=O)ccc1OS(=O)(=O)c1ccc(C)cc1	3	.	.	.	.
C[C@H](O)C#Cc1ccc([C@H]2[C@H]3CN(CC4CC4)CCCCN3[C@H]2CO)cc1	.	0	5	16*	.
C[C@@H]1CCCCO[C@H](CN(C)C(=O)Nc2ccc(F)cc2)[C@H](C)CN([C@@H](C)CO)C(=O)c2cc(NC(=O)Nc3ccc(C(F)(F)F)cc3)ccc2O1	.	1.3*	0	-2	.
COc1cc(/C=C/C(=O)O)cc(S(=O)(=O)NC2CCCC2)c1OC	-4	0	-1	-3	-3
C[C@H](CO)N1C[C@H](C)[C@@H](CN(C)Cc2ccc(Cl)c(Cl)c2)Oc2ccc(NS(=O)(=O)c3ccccc3)cc2CC1=O	.	0	-1	28*	.
CCOc1ccc(NC(=O)CN2C(=O)S/C(=C/c3cccn3C)C2=O)cc1	1	0	1	112*	-6
CN1C[C@@H]2C[C@@H](c3cccn3-c3nccs3)N3CCC[C@@]23C1=O	4	43*	3	-5	-3
CSc1nc2ccc(Br)cc2[nH]1	2	0	.	15*	-2
N#C/C(=C\c1ccc(O)c(O)c1)C(=O)c1ccc(O)c(O)c1	16	0	72*	11	.
C[C@@H]1CN([C@@H](C)CO)S(=O)(=O)c2ccc(-c3cccc(F)c3)cc2O[C@H]1CN(C)S(=O)(=O)c1ccccc1	.	0	5	13	.
C[C@H](NC(=O)[C@H](Cc1ccccc1)n1c(=O)[nH]c2ccccc2c1=O)C(=O)N1CCC(C(=O)O)CC1	-1	0	-4	15*	.
CCOC(=O)C1CCN(C(=O)Cc2ccccc2OC)CC1	1	56*	3	1	-2
O=C1NC(=S)S/C1=C1\Sc2ccccc2N1CCCS(=O)(=O)O	10	.	.	.	3
Cc1cc(NC(=O)CSc2nnc3ccc(-c4ccccc4)nn23)no1	.	0	-3	26*	-2

Assay outcomes as filed in PubChem BioAssay.
